Key:
GluN1/GluN2C [1] = target: T1, GluN1/GluN2C (Rattus norvegicus, UniProt P35439+Q00961); settings: cited from earlier work
GluN1/GluN2D [2] = target: T2, GluN1/GluN2D (Rattus norvegicus, UniProt P35439+Q62645); settings: cited from earlier work
GluN1/GluN2A [3] = target: T3, GluN1/GluN2A (Rattus norvegicus, UniProt P35439+Q00959); settings: cited from earlier work
GluN1/GluN2B [4] = target: T4, GluN1/GluN2B (Rattus norvegicus, UniProt P35439+Q00960); settings: cited from earlier work
GluN1/GluN2B [5] = target: T4, GluN1/GluN2B; settings: cited from earlier work; remark: listed apart in the source
[6] = system: GluN2C- and GluN2D-containing NMDARs; test: Two electrode voltage clamp recording, Xenopus oocytes, CIQ-sensitive subunits; type: cell-based, rat
GluN1/GluN2A [7] = target: T3, GluN1/GluN2A; settings: cited from earlier work; remark: listed apart in the source
GluN1/GluN2D [8] = target: T2, GluN1/GluN2D; test: Two electrode voltage clamp recording, Xenopus oocytes; type: cell-based
GluN1/GluN2C [9] = target: T1, GluN1/GluN2C; test: Two electrode voltage clamp recording, Xenopus oocytes; type: cell-based
How it was run: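 Xenopus oocytes expressing GluN1/GluN2 (1:2 cRNA) were clamped at −40 mV at 23 °C, 2–5 days post-injection, with 30 μM glycine in all solutions. Test compound was applied at increasing concentrations during saturating 100 μM glutamate/30 μM glycine. […] Data came from 5–22 oocytes, 2–3 batches.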

GluN1/GluN2A [10] = target: T3, GluN1/GluN2A; test: Two electrode voltage clamp recording, Xenopus oocytes; type: cell-based; settings: read-out: response, % of control
How it was run: (§1)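 Defolliculated stage V–VI Xenopus laevis oocytes were injected with GluN1 and GluN2 cRNA at a 1:2 ratio (0.2–10 ng total) and recorded 2–5 days later at 23 °C by two-electrode voltage clamp at −40 mV, with gravity-fed solutions. Currents evoked by 100 μM glutamate plus 30 μM glycine were measured with 100 μM test compound, as % of control; n = 6 oocytes.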

GluN1/GluN2B [11] = target: T4, GluN1/GluN2B; test: as above; type: cell-based; settings: read-out: response, % of control
How it was run: as §1

[12] = saturating glutamate and glycine, oocytes

T1 sequence (Q00961 20-1237, other chains not shown): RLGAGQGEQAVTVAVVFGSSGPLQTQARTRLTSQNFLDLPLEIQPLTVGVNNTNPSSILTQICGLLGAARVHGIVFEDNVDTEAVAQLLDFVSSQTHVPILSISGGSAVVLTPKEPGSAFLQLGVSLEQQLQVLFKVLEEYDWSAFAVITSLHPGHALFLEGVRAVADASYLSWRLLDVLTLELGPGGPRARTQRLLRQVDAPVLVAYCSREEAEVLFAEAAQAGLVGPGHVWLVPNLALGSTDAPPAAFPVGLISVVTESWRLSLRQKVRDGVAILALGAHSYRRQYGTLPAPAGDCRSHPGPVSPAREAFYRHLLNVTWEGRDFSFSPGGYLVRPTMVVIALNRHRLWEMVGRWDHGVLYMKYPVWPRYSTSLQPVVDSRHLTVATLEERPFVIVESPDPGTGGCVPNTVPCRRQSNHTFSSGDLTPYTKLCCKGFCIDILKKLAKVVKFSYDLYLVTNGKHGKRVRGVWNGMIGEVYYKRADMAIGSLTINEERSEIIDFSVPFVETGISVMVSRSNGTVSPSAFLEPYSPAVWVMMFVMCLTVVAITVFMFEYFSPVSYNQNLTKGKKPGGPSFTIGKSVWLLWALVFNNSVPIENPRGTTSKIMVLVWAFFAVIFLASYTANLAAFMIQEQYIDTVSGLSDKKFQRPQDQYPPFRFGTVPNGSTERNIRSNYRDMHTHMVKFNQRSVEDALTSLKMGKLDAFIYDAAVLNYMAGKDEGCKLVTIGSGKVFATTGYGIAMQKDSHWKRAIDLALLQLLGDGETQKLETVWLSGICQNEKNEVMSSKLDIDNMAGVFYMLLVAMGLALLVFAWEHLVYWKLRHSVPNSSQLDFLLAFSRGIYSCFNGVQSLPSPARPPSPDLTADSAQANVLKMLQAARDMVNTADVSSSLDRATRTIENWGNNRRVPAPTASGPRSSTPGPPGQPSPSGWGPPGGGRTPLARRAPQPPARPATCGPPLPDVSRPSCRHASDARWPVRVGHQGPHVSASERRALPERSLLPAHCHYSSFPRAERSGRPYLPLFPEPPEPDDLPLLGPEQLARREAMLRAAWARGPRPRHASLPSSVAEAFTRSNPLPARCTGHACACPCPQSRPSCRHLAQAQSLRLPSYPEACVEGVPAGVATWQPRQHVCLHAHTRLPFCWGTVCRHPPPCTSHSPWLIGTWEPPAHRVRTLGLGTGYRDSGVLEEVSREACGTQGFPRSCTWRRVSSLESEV
T4 sequence (Q00960 27-1482, other chains not shown): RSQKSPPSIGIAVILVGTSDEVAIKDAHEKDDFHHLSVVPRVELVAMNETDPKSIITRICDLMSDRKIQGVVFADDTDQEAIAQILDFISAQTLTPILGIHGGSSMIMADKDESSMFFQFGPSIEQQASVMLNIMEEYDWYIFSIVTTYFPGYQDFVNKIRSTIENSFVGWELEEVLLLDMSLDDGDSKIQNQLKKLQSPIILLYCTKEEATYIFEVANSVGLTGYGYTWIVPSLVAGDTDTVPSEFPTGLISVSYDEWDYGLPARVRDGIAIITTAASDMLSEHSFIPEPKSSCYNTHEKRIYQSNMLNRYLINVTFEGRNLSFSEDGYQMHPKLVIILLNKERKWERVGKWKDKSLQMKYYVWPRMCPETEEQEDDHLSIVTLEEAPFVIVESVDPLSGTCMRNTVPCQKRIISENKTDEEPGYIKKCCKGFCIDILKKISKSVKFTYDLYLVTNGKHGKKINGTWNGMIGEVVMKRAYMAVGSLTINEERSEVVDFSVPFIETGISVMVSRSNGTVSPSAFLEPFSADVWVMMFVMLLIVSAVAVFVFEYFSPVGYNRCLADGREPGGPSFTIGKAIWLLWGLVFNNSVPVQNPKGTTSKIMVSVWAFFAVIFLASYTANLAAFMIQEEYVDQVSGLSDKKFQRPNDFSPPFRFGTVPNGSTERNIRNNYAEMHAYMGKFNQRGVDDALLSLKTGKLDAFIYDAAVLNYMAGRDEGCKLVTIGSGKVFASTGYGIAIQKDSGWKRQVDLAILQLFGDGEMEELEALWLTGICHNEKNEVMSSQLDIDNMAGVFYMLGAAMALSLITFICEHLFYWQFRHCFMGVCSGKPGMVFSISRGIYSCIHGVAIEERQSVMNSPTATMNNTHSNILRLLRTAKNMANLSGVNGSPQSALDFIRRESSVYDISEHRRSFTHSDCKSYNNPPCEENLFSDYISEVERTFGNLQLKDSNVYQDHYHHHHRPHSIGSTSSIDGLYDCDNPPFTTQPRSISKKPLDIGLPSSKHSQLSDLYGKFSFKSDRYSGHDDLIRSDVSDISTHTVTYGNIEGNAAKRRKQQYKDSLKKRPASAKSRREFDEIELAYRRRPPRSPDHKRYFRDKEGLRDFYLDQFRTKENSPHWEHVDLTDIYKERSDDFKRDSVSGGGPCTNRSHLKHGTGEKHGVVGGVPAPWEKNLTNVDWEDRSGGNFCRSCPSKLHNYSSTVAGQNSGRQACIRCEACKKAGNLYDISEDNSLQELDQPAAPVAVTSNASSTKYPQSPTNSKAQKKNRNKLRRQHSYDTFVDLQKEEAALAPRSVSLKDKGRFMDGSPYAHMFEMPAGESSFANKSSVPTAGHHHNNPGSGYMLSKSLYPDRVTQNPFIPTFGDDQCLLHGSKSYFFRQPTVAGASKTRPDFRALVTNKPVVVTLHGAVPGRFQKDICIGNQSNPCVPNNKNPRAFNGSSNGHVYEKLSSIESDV
T2 sequence (Q62645 28-1323, other chains not shown): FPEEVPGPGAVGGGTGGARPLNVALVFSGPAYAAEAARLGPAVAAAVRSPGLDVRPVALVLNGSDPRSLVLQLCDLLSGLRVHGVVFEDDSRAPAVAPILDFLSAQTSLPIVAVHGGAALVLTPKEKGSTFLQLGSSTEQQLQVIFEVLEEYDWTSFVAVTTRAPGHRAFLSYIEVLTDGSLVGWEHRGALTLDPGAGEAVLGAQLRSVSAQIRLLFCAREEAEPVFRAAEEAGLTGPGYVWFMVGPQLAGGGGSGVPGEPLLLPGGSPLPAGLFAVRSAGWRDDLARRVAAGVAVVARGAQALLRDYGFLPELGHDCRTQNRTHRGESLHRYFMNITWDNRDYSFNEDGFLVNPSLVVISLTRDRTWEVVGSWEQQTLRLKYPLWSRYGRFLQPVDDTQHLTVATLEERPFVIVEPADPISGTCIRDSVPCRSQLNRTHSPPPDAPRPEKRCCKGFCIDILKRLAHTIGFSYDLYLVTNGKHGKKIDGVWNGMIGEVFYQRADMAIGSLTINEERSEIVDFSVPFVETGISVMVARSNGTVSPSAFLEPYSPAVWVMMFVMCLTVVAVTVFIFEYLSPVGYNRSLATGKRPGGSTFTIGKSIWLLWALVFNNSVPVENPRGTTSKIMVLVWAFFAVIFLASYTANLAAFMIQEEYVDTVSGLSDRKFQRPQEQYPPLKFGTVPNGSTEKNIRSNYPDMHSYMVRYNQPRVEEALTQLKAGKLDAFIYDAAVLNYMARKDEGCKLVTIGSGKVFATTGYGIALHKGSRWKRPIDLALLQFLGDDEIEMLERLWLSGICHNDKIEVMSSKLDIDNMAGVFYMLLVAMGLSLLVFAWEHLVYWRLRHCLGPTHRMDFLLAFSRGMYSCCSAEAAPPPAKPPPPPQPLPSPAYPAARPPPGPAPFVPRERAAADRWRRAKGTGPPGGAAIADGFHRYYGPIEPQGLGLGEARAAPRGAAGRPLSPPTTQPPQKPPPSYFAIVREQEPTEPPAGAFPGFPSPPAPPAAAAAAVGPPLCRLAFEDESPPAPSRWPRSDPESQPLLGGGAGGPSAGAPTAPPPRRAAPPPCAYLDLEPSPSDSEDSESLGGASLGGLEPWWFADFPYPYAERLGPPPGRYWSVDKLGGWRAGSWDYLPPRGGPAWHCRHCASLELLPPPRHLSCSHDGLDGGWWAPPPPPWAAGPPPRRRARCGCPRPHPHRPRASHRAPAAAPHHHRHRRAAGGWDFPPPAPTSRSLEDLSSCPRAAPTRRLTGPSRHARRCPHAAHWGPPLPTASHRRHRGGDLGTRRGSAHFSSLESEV

Structure (SMILES) | effect on the deactivation time course following glutamate removal (GluN1/GluN2C [1]) | effect on the deactivation time course following glutamate removal (GluN1/GluN2D [2]) | effect on the deactivation time course following glutamate removal (GluN1/GluN2A [3]) | effect on the deactivation time course following glutamate removal (GluN1/GluN2B [4]) | effect at low agonist concentrations (GluN1/GluN2B [5]) | enhancement of the response at EC30 glutamate and glycine ([6]; EC30 concentrations of glutamate and glycine) [fold] | enhancement of the response to maximally effective glutamate and glycine ([6]; maximally effective agonist) [fold] | effect at low agonist concentrations (GluN1/GluN2A [7]) | potentiation, % of control (GluN1/GluN2D [8]; [12]) | potentiation, % of control (GluN1/GluN2C [9]; [12]) | remaining activity at 100 µM (GluN1/GluN2A [10]) [%] | remaining activity at 100 µM (GluN1/GluN2B [11]) [%] | IC50 (GluN1/GluN2D [8]) [µM] | IC50 (GluN1/GluN2C [9]) [µM]
COc1ccc(OCC2c3cc(OC)c(OC)cc3CCN2C(=O)c2cccc(Cl)c2)cc1 (single isomer, unassigned; (+)) [CIQ, (+)-(3-chlorophenyl)(6,7-dimethoxy-1-((4-methoxyphenoxy)methyl)-3,4-dihydroisoquinolin-2(1H)-yl)methanone] | modest effects | no detectable effect | no detectable effect | no detectable effect | no effect | ≤ 5 | 2 | no effect | 281% ± 10% | 340% ± 27% |  |  |  | 
CNC(=O)N1N=C(c2ccc(N)cc2)c2cc3c(cc2CC1C)OCO3 (centres unmarked) [GYKI 53655] |  |  |  |  |  |  |  |  |  |  | 104 | 107 | 133 | 143
